# Sampled rows, rich in hits. Any-hit rate of the full collection: about 1.5%.
# T cell HTS: modulates CD8 T cell binding to vesicles. 2C CD8+ T cell-vesicle binding, flow cytometry; active compounds read low. response (vesicle binding), % at 7 µM. hit rate 0.068% among 330,000. AID 2052;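 active = response, share of CD8 T cells binding vesicles, and their 90th percentile fluorescence all below set limits, cut at about 80% in these data, passing the limit was not always enough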;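 also: values below 100% mean blocked vesicle binding to the CD8+ T cells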
#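 Incubation: binding step 1.5 h, 37 °C, antibody labelling 20 min, ice; system: murine 2C transgenic CD8+ T lymphocytes; technique: cytometric PE anti-B7-1 and Alexa647 anti-CD8 signals after 1% paraformaldehyde fixation; also added: QL9-charged Drosophila Ld/ICAM-1/B7-1 vesicles; control set: naked versus QL9-loaded vesicles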
# HDAC3 inh: blocks human histone deacetylase 3; O15379; recombinant HDAC3, fluorogenic peptide/trypsin coupled, fluorescence; inhibition, % at 8.3 µM; hit rate 0.15% among 320,000; in the data active = inhibition above about 26%, passing the limit was not always enough; inconclusive = no clear call, values can overlap the other calls
# Target sequence (O15379 whole entry, looked up): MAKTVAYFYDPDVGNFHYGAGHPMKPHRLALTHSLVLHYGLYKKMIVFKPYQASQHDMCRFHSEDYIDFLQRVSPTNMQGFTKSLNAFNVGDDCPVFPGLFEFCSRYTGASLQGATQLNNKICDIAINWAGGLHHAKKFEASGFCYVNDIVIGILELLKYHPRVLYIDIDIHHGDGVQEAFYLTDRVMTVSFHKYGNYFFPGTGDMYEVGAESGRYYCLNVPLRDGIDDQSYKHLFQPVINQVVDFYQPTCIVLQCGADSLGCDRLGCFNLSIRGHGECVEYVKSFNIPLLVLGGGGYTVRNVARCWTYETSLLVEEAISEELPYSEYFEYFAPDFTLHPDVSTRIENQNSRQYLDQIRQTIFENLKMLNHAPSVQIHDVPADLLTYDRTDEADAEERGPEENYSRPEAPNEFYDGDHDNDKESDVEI
# LANA-H2B inh: blocks KSHV LANA binding to histone H2A/H2B; inhibition, % (no concentration beside the values); Q9QR71; hit rate 0.6% among 320,000; cell-free LANA-H2A/H2B peptide, fluorescence polarization; in the data active = inhibition mostly above about 10%, no sharp cut-off; inactive = mostly below about 6.7%
# DSG3 Ab inh: inhibitors of pemphigus antibody binding to human desmoglein-3; DSG3-coupled beads, scFv-anti-DSG3-GFP binding, flow cytometry; active compounds read low; hit rate 0.48% among 310,000; binding (percent of control), % at 10 µM;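 active = binding more than 3 SD below its plate's average and above zero; inconclusive = below that plate limit but binding exactly zero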;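 also: hits lower antibody fragment binding to DSG3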
# Arrestin-AP2 inh: human beta-arrestin and AP2 interaction inhibition | hit rate 0.31% among 340,000 | inhibition, % at 10 µM | FITC-arrestin peptide / GST-AP2 beads, flow cytometry; AP2 beta2 appendage carries R879A mutation | AID 504490;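 active = inhibition above a set limit, near 3 SD of compounds lacking own fluorescence, cut at about 54% in these data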;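 also: plate controls were DMSO wells for no effect and 5 µM unlabelled arrestin peptide for full effect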
#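 system = GST-tagged AP2 beta2-adaptin appendage (R879A) on 4 µm glutathione beads | reagent = FITC-labelled arrestin peptide probe, 50 nM final | schedule = compound with beads 12 min RT, then probe 1 h RT | signal = HyperCyt-sampled flow cytometry, FL1 channel, ex 488/em 535 nm | read-out = percent response from loss of bead-bound FITC fluorescence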
# * marks the source's active call; other numbers are inactive results; i = inactive; ? = inconclusive; . = no result given.
SMILES,T cell HTS,HDAC3 inh,LANA-H2B inh,DSG3 Ab inh,Arrestin-AP2 inh
O=[N+]([O-])c1cccnc1Oc1ccc(F)cc1F,378,4,5,111,-21
Nc1nc(=S)c2[nH]cnc2[nH]1,183,?,1,108,-9
CCOC(=O)c1[nH]c2c(c1-c1ccccc1)C(=O)CC(c1ccc(OCC)cc1)C2 (stereo not drawn),252,-7,-4,-0.8*,6
O=C(CSc1nnnn1-c1ccccc1)Nc1ccc(N2CCOCC2)c(Cl)c1,229,1,-2,100,-20
CCOc1ccc2c(c1)C(NC(C)=O)C(=O)N2CCN1CCOCC1 (stereo not drawn),152,5,1,81*,10
COc1cccc(NC(=O)CN(C)C(=O)c2ccc3c(c2)S(=O)(=O)N=C2CCCCCN23)c1,459,-4,3,96,-6
O=C1CCc2cc(OCCCCc3nnnn3C3CCCCC3)ccc2N1,265,2,33*,.,2
O=C(CCCN1C(=O)/C(=C/c2ccccc2Cl)SC1=S)NNC(=O)c1cccnc1,327,7,1,102,27
CC(C)(C)NS(=O)(=O)c1ccc(NC(=O)c2cc(-c3ccccc3)nc3ccccc23)cc1,645,1,3,65*,11
COC(=O)C(CCCN1C(=O)c2ccccc2C1=O)(NC(C)=O)c1nn[nH]n1 (stereo not drawn),408,4,19*,97,-7
O=C(CSc1nnc(-c2ccncc2)n1-c1ccccc1Cl)Nc1ccc(C(=O)O)cc1,223,-10,48*,97,-14
COc1ccc2cc(CNCCOCCOCCNCc3ccc4cc(OC)ccc4c3)ccc2c1,.,.,.,.,-14
O=C(CCNC(=O)N1CC(=O)Nc2ccccc21)Nc1cccc(Cl)c1,880,1,15*,133,-9
COc1ccc(C(C)(C)C)cc1NC(=O)CCc1c(C)noc1C,219,0,30*,98,-35
COc1ccc(-c2c(C#N)c(N)nc3sc(C(=O)c4ccccc4)c(N)c23)cc1,332,-3,5,92,4
N#Cc1ccccc1/C=N/Nc1nc(-c2ccccc2)c2cc(Cl)ccc2n1,418,0,55*,68,3
CCN(C(=O)CSc1nc(C)c(C)c(C)n1)C1CCS(=O)(=O)C1 (stereo not drawn),547,-4,-1,127,12
CCn1c2ccccc2c2cc(NC(=O)c3coc(=O)c(Br)c3)ccc21,475,-5,20*,.,.
CC[C@@]1(C(=O)OC)N[C@H](CN(C)S(=O)(=O)c2ccc(C(C)(C)C)cc2)[C@@H]2C(=O)N(Cc3ccccc3)C(=O)[C@@H]21,281,-3,69*,96,31
O=C(COc1ccccc1)NNC(=O)c1cc2ccccc2oc1=O,346,0,-3,103,-4
CN(C)CCCN(C(=O)c1ccc(S(=O)(=O)N(C)C2CCCCC2)cc1)c1nc2ccc(F)cc2s1,0,3,2,102,29
Cc1noc(C)c1CSc1ncnc2sc3c(c12)CCCCC3,434,3,3,104,6
O=C1Nc2ccccc2Nc2ncccc21,370,-10,15*,104,5
COc1cccc(CC(O)CC2c3c(cc4c(c3OC)OCO4)CCN2C)c1 (stereo not drawn),.,.,.,98,-6
CC(C)c1ccccc1NS(=O)(=O)N(C)C,171,-8,1,49*,-1
SMILES,T cell HTS,HDAC3 inh,LANA-H2B inh,DSG3 Ab inh,Arrestin-AP2 inh
CCCCCCCCCCOC(=O)Cn1c(COc2ccc(Cl)cc2)[n+](C)c2ccccc21,239,52*,10,109,-3
COC(=O)[C@H](Cc1ccccc1)NC(=O)NC(C)CCc1ccccc1 (stereo partly drawn),166,-5,3,105,-2
COc1ccc2cc(CCC(C)=O)ccc2c1,139,10,13*,102,4
COC(=O)c1ccc(-n2c(C)nc(=O)c(-c3ccccc3)c2C)cc1,740,-3,0,99,-11
O=C(Nc1cccc(-n2cnnn2)c1)C1CCCN(C(=O)Cc2cccc(Cl)c2)C1 (stereo not drawn),.,.,.,103,.
CCCCCCn1nc(C(=O)N(CCOC)c2c(N)n(CCCC)c(=O)[nH]c2=O)c2ccccc2c1=O,322,2,18*,119,-5
COc1ccc(OC)c2sc(NC(=O)c3ccc(S(=O)(=O)N4CCOCC4)cc3)nc12,224,-1,16,-17*,4
COc1ccccc1-c1ccc(=O)n(CC(=O)NCc2cccs2)n1,379,-2,-11,106,-7

# Assay outcomes from PubChem.
